From ChEMBL document CHEMBL3286200, “Design and green synthesis of 2-(diarylalkyl)aminobenzothiazole derivatives and their dual activities as angiotensin converting enzyme inhibitors and calcium channel blockers” (Eur J Med Chem, 2014)
Active and inactive are the calls of the source. No cut-off for these calls is given here.

What was measured:
Rattus norvegicus [1] = species: Rattus norvegicus; assay: Inhibition of voltage-dependent calcium channel in Sprague-Dawley rat thoracic aorta assessed as inhibition of CaCl2-induced contraction at […] by isometric force transducer; type: tissue-based
Outline: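 Isolated rat aortic rings hung on steel hooks in a water-jacketed organ bath of oxygenated KHB at 37 °C. Resting tension 1 g, equilibration about 30 min. Rings precontracted with […], with buffer changed every 15 min. Tissue preincubated with test agent, then cumulative calcium concentration–response curve (10^-3 to 10^-1 M) recorded as isometric tension.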

Rattus norvegicus [2] = species: Rattus norvegicus; assay: (§1) Inhibition of voltage-dependent calcium channel in Sprague-Dawley rat thoracic aorta assessed as inhibition of CaCl2-induced contraction by isometric force transducer; type: tissue-based
Outline: (§2)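 Rat aortic rings held at 37 °C in 25 mL oxygenated KHB in an organ bath, under 1 g resting tension, equilibrated about 30 min. Isometric tension recorded by force transducer. Initial contraction with phenylephrine 1 mM, buffer changed every 15 min. After preincubation with test agent, a cumulative calcium concentration-response curve (10^-3 to 10^-1 M) was recorded.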

[3] = biological target: T1, Angiotensin-converting enzyme (Oryctolagus cuniculus) (UniProt P12822); assay: Inhibition of rabbit lung ACE assessed as inhibition of hippuryl-histidyl-leucine substrate hydrolysis at 1 uM pretreated for 10 mins followed by addition of 5 mM HHL substrate for 30 mins measured as hippuric acid release
T1 sequence (whole entry): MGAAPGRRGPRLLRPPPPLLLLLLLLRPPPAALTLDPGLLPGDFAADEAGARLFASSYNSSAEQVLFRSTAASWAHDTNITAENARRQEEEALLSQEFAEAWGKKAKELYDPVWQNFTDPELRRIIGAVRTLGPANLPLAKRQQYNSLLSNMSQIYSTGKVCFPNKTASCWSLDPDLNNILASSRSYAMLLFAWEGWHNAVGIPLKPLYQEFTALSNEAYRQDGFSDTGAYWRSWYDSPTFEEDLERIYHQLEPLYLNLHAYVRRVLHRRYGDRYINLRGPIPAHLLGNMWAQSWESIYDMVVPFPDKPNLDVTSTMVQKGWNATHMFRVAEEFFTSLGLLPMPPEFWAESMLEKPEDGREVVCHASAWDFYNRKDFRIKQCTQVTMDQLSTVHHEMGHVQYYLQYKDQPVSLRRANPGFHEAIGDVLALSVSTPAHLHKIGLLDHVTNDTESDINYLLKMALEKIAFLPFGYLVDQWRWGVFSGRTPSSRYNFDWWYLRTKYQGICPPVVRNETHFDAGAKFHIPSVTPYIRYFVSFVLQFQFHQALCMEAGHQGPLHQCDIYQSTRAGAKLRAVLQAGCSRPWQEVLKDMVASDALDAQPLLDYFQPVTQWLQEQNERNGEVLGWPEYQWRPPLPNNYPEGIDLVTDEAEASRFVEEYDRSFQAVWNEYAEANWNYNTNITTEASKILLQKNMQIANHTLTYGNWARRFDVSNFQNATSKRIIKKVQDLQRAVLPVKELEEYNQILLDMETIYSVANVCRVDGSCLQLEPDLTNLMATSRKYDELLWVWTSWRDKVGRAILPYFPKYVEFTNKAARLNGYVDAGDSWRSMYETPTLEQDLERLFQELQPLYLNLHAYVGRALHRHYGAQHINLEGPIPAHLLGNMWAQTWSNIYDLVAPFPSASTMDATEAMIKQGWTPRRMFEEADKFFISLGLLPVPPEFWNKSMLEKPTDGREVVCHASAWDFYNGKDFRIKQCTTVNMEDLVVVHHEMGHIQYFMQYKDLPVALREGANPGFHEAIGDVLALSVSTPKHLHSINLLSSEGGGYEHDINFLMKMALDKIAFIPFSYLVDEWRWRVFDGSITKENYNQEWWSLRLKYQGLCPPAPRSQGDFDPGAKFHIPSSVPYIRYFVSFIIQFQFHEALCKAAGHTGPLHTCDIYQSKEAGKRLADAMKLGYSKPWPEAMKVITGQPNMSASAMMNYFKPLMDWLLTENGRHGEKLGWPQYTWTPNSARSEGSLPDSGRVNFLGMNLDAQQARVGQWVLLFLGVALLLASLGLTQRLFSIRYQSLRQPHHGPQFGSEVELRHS
Outline: (§3)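 Reaction started with […] of 5 mM HHL; released hippuric acid read as yellow colour at 410 nm. Inhibition% = 100 − (T/C)×100; IC50 from percentage-inhibition versus concentration curves.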

[4] = biological target: T2, Angiotensin-converting enzyme (Oryctolagus cuniculus, UniProt P12822); assay: Inhibition of rabbit lung ACE assessed as inhibition of hippuryl-histidyl-leucine substrate hydrolysis pretreated for 10 mins followed by addition of 5 mM HHL substrate for 30 mins measured as hippuric acid release; outline: as §3
T2 sequence (P12822 whole entry): T1 sequence (whole entry)

[5] = as §1; type: tissue-based; outline: as §2

SMILES	inhibition (Rattus norvegicus [2])	also measured
COC(=O)C1=C(C)NC(C)=C(C(=O)OC)C1c1ccccc1[N+](=O)[O-]		inhibition (Rattus norvegicus [1]): Active
CN(C)c1ccc(C(Nc2nc3c(Cl)cccc3s2)c2c(O)ccc3ccccc23)cc1 (stereo not given)	Dose-dependent effect	
Oc1ccc2ccccc2c1C(Nc1nc2ccccc2s1)c1ccc(Br)cc1 (stereo not given)	Dose-dependent effect	
Oc1ccc2ccccc2c1C(Nc1nc2ccccc2s1)c1cccc(F)c1 (stereo not given)	Dose-dependent effect	
Oc1ccc2ccccc2c1C(Nc1nc2c(Cl)cccc2s1)c1ccc2ccccc2c1 (stereo not given)	Dose-dependent effect	
Oc1ccc2ccccc2c1C(Nc1nc2ccccc2s1)c1cccc(Br)c1 (stereo not given)	Dose-dependent effect	
Oc1ccc2ccccc2c1C(Nc1nc2ccccc2s1)c1ccccc1 (stereo not given)	Dose-dependent effect	
Oc1ccc2ccccc2c1C(Nc1nc2ccc(Cl)cc2s1)c1ccccc1 (stereo not given)	Dose-dependent effect	
Oc1ccc2ccccc2c1C(Nc1nc2ccccc2s1)c1ccc2ccccc2c1 (stereo not given)	Dose-dependent effect	
Oc1ccc2ccccc2c1C(Nc1nc2c(Cl)cccc2s1)c1ccc(Cl)cc1Cl (stereo not given)	Dose-dependent effect	
COc1ccc(C(Nc2nc3c(Cl)cccc3s2)c2c(O)ccc3ccccc23)cc1 (stereo not given)	Dose-dependent effect	inhibition [3]: 80.1%; IC50 [4]: 0.607 µM; IC50 [5]: 50 µM
Cc1cccc2sc(NC(c3ccc(Cl)c(Cl)c3)c3c(O)ccc4ccccc34)nc12 (stereo not given)	Dose-dependent effect	
Oc1ccc2ccccc2c1C(Nc1nc2c(Cl)cccc2s1)c1ccc(Br)cc1 (stereo not given)	Dose-dependent effect	
COc1cc(C(Nc2nc3ccccc3s2)c2c(O)ccc3ccccc23)cc(OC)c1OC (stereo not given)	Dose-dependent effect	
Cc1ccc(C(Nc2nc3c(Cl)cccc3s2)c2c(O)ccc3ccccc23)cc1 (stereo not given)	Dose-dependent effect	
Cc1ccc(C(Nc2nc3ccccc3s2)c2c(O)ccc3ccccc23)cc1 (stereo not given)	Dose-dependent effect	
Oc1ccc2ccccc2c1C(Nc1nc2c(Cl)cccc2s1)c1ccccc1 (stereo not given)	Dose-dependent effect	
Oc1ccc2ccccc2c1C(Nc1nc2ccccc2s1)c1ccc(Cl)cc1 (stereo not given)	Dose-dependent effect	
COc1ccc(C(Nc2nc3ccccc3s2)c2c(O)ccc3ccccc23)c(OC)c1 (stereo not given)	Dose-dependent effect	
CC(C)c1ccc(C(Nc2nc3ccccc3s2)c2c(O)ccc3ccccc23)cc1 (stereo not given)	Dose-dependent effect	
Oc1ccc2ccccc2c1C(Nc1nc2ccccc2s1)c1ccccc1Cl (stereo not given)	Dose-dependent effect	
N#Cc1ccc(C(Nc2nc3ccccc3s2)c2c(O)ccc3ccccc23)cc1 (stereo not given)	Dose-dependent effect	

SMILES	inhibition (Rattus norvegicus [2])	also measured
Oc1ccc2ccccc2c1C(Nc1nc2ccccc2s1)c1ccc(C(F)(F)F)cc1 (stereo not given)	Dose-dependent effect	
Oc1ccc2ccccc2c1C(Nc1nc2ccccc2s1)c1cccc(Cl)c1 (stereo not given)	Dose-dependent effect	
CN(C)c1ccc(C(Nc2nc3ccccc3s2)c2c(O)ccc3ccccc23)cc1 (stereo not given)	Dose-dependent effect	
Oc1ccc2ccccc2c1C(Nc1nc2ccccc2s1)c1cccc(Oc2ccccc2)c1 (stereo not given)	Dose-dependent effect	
Oc1ccc2ccccc2c1C(Nc1nc2ccc(Cl)cc2s1)c1ccc(Br)cc1 (stereo not given)	Dose-dependent effect	
Oc1ccc2ccccc2c1C(Nc1nc2ccccc2s1)c1ccc(Cl)c(Cl)c1 (stereo not given)	Dose-dependent effect	
Oc1ccc2ccccc2c1C(Nc1nc2ccccc2s1)c1ccc(Cl)cc1Cl (stereo not given)	Dose-dependent effect	
Oc1ccc2ccccc2c1C(Nc1nc2ccccc2s1)c1cc(F)ccc1Br (stereo not given)	Dose-dependent effect	
O=C(/C=C/c1ccc(O)c(O)c1)c1ccc(O)cc1O [BUTEIN]		IC50 [4]: 730 µM
Cc1ccc(C(Nc2nc3ccc(Cl)cc3s2)c2c(O)ccc3ccccc23)cc1 (stereo not given)	Dose-dependent effect	
COc1ccc(C(Nc2nc3ccccc3s2)c2c(O)ccc3ccccc23)cc1 (stereo not given)	Dose-dependent effect	inhibition [3]: 61.8%; IC50 [4]: 0.837 µM; IC50 [5]: 3 µM
Oc1ccc2ccccc2c1C(Nc1nc2c(Cl)cccc2s1)c1ccc(Cl)c(Cl)c1 (stereo not given)	Dose-dependent effect	
Oc1ccc2ccccc2c1C(Nc1nc2c(Cl)cccc2s1)c1ccc(F)cc1 (stereo not given)	Dose-dependent effect	
COc1cc(C(Nc2nc3c(Cl)cccc3s2)c2c(O)ccc3ccccc23)cc(OC)c1OC (stereo not given)	Dose-dependent effect	
Oc1ccc2ccccc2c1C(Nc1nc2ccccc2s1)c1ccc(F)cc1 (stereo not given)	Dose-dependent effect	
Oc1ccc2ccccc2c1C(Nc1nc2ccc(Cl)cc2s1)c1ccc(Cl)c(Cl)c1 (stereo not given)	Dose-dependent effect	
Oc1ccc2ccccc2c1C(Nc1nc2c(Cl)cccc2s1)c1cccc(Oc2ccccc2)c1 (stereo not given)	Dose-dependent effect	
Oc1ccc2ccccc2c1C(Nc1nc2ccccc2s1)c1cccc(Cl)c1Cl (stereo not given)	Dose-dependent effect	
CC(c1ccccc1)C(Nc1nc2ccccc2s1)c1c(O)ccc2ccccc12 (stereo not given)	Dose-dependent effect	
Oc1ccc2ccccc2c1C(Nc1nc2c(Cl)cccc2s1)c1cccc(Cl)c1 (stereo not given)	Dose-dependent effect	
Oc1ccc2ccccc2c1C(Nc1nc2ccccc2s1)c1ccc(F)c(F)c1 (stereo not given)	Dose-dependent effect	
COc1ccc(C(Nc2nc3ccccc3s2)c2c(O)ccc3ccccc23)cc1OC (stereo not given)	Dose-dependent effect	
